According to ChEMBL document CHEMBL1157057, “Iridoids and lignans from Valeriana jatamansi” (J Nat Prod, 2010):

How the values were obtained:
Type in all cases: functional, cell-based
Bel-7402 = assay: Cytotoxicity against human Bel7402 cells after 24 hrs by MTT assay
Outline: (§1)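 Human cancer cell lines from ATCC were seeded at 3000 cells per well and dosed 24 h after seeding across a range of concentrations. After 24 h of compound exposure, MTT was added and incubation continued another 24 h. Viability was read as absorbance at 570 nm and IC50 calculated. Paclitaxel was the positive control.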

PC-3M = assay: (§2) Cytotoxicity against human PC3M cells after 24 hrs by MTT assay; outline: as §1
HCT-8 = assay: Cytotoxicity against human HCT8 cells after 24 hrs by MTT assay; outline: as §1
A549 = assay: Cytotoxicity against human A549 cells after 24 hrs by MTT assay; outline: as §1
[1] = as §2; conditions: PC-3M; outline: as §1

Row | Structure (SMILES) | Activity (Bel-7402) | Activity (PC-3M) | Activity (HCT-8) | Activity (A549) | IC50 [1] | IC50 (HCT-8; HCT-8, 24 h)
1 | C[C@@H]1COC(=O)[C@H]2[C@@H]1C[C@H](O)[C@@]2(C)O | Not toxic | Not toxic | Not toxic | Not toxic | – | –
2 | CO[C@H]1OC(=O)[C@H]2[C@@H]3C[C@H](O)[C@@]2(C)OC[C@H]13 | Not toxic | Not toxic | Not toxic | Not toxic | – | –
3 | C=C(C=O)[C@H]1C[C@H](O)[C@@](C)(O)[C@H]1C(=O)OC | Not toxic | Not toxic | Not toxic | Not toxic | – | –
4 | C=C1COC(=O)[C@H]2[C@@H]1C[C@H](O)[C@@]2(C)O | Not toxic | Not toxic | Not toxic | Not toxic | – | –
5 | C=C1[C@H]2O[C@@H](O)[C@H]3[C@@H]1C[C@H](O)[C@@]3(C)O2 | Not toxic | Not toxic | Not toxic | Not toxic | – | –
6 | CO[C@@H]1O[C@]2(C)[C@@H](O)C[C@@H]3[C@H]1COC(=O)[C@@H]32 | Not toxic | Not toxic | Not toxic | Not toxic | – | –
7 | C[C@]12O[C@@H]3OC(=O)[C@H]1[C@H](C[C@@H]2O)[C@H]3CO | Not toxic | Not toxic | Not toxic | Not toxic | – | –
8 | C=C1[C@H]2OC(=O)[C@H]3[C@@H]1C[C@H](O)[C@@]3(C)O2 | Not toxic | Not toxic | Not toxic | Not toxic | – | –
9 | C[C@H]1COC(=O)[C@H]2[C@@H]1C[C@H](O)[C@@]2(C)O | Not toxic | Not toxic | Not toxic | Not toxic | – | –
10 | C=C(CO)[C@H]1C[C@H](O)[C@@](C)(O)[C@H]1CO | Not toxic | Not toxic | Not toxic | Not toxic | – | –
11 | C=C(C=O)[C@@]1(O)C[C@H](OC(C)=O)C(CO)=C1C=O | Not toxic | Not toxic | Not toxic | Not toxic | – | –
12 | C=C1CO[C@@]2(CO)C(CO)=CC[C@H]12 | Not toxic | Not toxic | Not toxic | Not toxic | – | –
13 | COc1cc(C[C@H]2CO[C@H](c3ccc(O)c(OC)c3)[C@H]2COC(=O)CC(C)C)ccc1O [(+)-9'-ISOVALEROXYLARICIRESINOL] | Not toxic | – | – | Not toxic | 8.1 µM | 5.3 µM
14 | C=C1[C@H]2OC[C@H]3[C@@H]1C[C@H](O)[C@@]3(C)O2 | Not toxic | Not toxic | Not toxic | Not toxic | – | –
